What was measured:
[1] = target: T1, 72 kDa type IV collagenase (Homo sapiens, UniProt P08253); assay: Inhibition of MMP2 using Mca-Pro-Leu-Gly-Leu-Dpa-Ala-Arg as substrate incubated for 30 mins prior to substrate addition measured after 3 hrs by fluorimetric assay
Summary of the method: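 It is preincubated with inhibitor at 25 °C for 30 min. Substrate is added from a 25 μM solution and incubated 3 h at 37 °C. Acetic acid quench, fluorescence ex 340/em 405 nm. IC50 from 6 concentrations in triplicate, two runs.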
Target sequence in this assay (P08253 whole entry): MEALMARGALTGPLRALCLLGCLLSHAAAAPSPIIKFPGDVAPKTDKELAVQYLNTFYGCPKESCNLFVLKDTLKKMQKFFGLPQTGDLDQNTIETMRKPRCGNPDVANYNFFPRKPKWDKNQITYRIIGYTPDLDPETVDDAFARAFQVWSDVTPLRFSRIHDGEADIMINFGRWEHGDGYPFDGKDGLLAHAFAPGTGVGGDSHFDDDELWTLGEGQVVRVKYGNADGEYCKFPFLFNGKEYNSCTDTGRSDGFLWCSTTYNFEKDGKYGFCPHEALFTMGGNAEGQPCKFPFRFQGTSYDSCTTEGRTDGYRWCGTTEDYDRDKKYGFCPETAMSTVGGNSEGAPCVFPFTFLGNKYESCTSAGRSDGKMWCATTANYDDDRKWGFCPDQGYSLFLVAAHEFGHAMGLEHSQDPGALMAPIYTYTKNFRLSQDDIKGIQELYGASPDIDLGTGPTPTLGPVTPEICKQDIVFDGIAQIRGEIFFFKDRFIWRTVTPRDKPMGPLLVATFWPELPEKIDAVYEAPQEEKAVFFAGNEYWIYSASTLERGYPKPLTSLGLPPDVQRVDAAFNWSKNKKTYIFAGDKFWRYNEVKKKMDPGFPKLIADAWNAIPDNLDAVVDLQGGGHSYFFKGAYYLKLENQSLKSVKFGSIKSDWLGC

[2] = target: T2, Matrix metalloproteinase-9 (Homo sapiens, UniProt P14780); assay: Inhibition of recombinant MMP9 catalytic site using Mca-Pro-Leu-Gly-Leu-Dpa-Ala-Arg as substrate incubated for 30 mins prior to substrate addition measured after 3 hrs by fluorimetric assay
Summary of the method: (§1)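 Recombinant catalytic-domain MMP-8 or MMP-9 (500 pM enzyme solution) is used in Tris-HCl 0.1 M pH 7.5, 0.1 M NaCl, 10 mM CaCl2, 0.05% Brij35, 1 mM APMA. Preincubated with inhibitor 30 min at 25 °C, then substrate (25 μM solution) 3 h at 37 °C. Acetic acid stop, fluorescence 340/405 nm. IC50 from six concentrations in triplicate, run twice.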

[3] = target: T3, Neutrophil collagenase (Homo sapiens, UniProt P22894); assay: Inhibition of recombinant MMP8 catalytic site using Mca-Pro-Leu-Gly-Leu-Dpa-Ala-Arg as substrate incubated for 30 mins prior to substrate addition measured after 3 hrs by fluorimetric assay; summary of the method: as §1
Target sequence in this assay (P22894 whole entry): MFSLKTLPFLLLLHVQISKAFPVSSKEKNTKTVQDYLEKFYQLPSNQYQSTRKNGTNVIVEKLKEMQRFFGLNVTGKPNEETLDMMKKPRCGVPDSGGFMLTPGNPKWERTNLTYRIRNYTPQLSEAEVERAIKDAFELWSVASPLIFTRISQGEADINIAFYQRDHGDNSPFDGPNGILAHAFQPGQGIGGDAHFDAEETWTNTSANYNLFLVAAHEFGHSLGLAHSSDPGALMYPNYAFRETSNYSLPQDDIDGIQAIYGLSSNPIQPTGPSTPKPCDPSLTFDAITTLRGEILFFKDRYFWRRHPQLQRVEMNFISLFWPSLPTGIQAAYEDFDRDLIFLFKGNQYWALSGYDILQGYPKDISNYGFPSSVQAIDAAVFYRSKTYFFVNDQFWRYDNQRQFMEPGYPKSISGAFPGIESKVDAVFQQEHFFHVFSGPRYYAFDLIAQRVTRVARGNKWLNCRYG

[4] = target: T1, 72 kDa type IV collagenase; assay: Inhibition of MMP2 using Mca-Pro-Leu-Gly-Leu-Dpa-Ala-Arg as substrate at 100 uM incubated for 30 mins prior to substrate addition measured after 3 hrs by fluorimetric assay
Summary of the method: (§2)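 Buffer: Tris-HCl 0.1 M pH 7.5, 0.1 M NaCl, 10 mM CaCl2, 0.05% Brij35, 1 mM APMA. Compound and enzyme 30 min at 25 °C, then substrate (25 μM solution) 3 h at 37 °C. Acetic acid quench, fluorescence ex 340/em 405 nm.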
Target sequence in this assay (P08253 110-660 limits assumed): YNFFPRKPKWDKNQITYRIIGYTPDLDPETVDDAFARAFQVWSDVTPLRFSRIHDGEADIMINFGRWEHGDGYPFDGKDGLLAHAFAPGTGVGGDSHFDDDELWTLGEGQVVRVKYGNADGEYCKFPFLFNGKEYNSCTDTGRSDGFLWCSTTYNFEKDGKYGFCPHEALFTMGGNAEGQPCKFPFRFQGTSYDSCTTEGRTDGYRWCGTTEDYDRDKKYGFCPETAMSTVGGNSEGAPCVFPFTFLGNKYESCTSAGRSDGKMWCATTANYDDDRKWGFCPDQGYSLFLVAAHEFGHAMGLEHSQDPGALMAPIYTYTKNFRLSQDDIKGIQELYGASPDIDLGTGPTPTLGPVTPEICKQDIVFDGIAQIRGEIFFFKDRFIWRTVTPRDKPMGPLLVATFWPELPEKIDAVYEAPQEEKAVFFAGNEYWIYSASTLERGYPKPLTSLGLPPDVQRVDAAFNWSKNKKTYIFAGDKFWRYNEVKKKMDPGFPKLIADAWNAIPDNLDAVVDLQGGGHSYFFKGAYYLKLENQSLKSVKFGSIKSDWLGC

[5] = target: T3, Neutrophil collagenase; assay: Inhibition of recombinant MMP8 catalytic site using Mca-Pro-Leu-Gly-Leu-Dpa-Ala-Arg as substrate at 100 uM incubated for 30 mins prior to substrate addition measured after 3 hrs by fluorimetric assay
Summary of the method: (§3)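 Percent inhibition against control at a single concentration is measured on recombinant catalytic-domain MMP-8 or MMP-9 (500 pM enzyme solution). Tris-HCl 0.1 M pH 7.5 buffer with NaCl, CaCl2, Brij35, 1 mM APMA. Compound and enzyme 30 min at 25 °C, then substrate (25 μM solution) 3 h at 37 °C. Acetic acid stop, fluorescence 340/405 nm.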
Target sequence in this assay (P22894 101-467 limits assumed): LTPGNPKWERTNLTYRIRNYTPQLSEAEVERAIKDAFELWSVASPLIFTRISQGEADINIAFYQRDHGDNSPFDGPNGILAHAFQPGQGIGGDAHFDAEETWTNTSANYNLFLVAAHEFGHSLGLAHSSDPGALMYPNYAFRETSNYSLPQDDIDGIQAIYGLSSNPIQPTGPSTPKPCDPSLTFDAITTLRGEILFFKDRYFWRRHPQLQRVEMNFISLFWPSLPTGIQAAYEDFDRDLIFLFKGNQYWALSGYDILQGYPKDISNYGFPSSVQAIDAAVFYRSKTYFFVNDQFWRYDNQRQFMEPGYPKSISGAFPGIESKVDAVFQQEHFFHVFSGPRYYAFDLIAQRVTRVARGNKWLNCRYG

[6] = target: T2, Matrix metalloproteinase-9; assay: Inhibition of recombinant MMP9 catalytic site using Mca-Pro-Leu-Gly-Leu-Dpa-Ala-Arg as substrate at 100 uM incubated for 30 mins prior to substrate addition measured after 3 hrs by fluorimetric assay; summary of the method: as §3
[7] = target: T2, Matrix metalloproteinase-9; assay: Inhibition of recombinant MMP9 catalytic site using Mca-Pro-Leu-Gly-Leu-Dpa-Ala-Arg as substrate at 10 uM incubated for 30 mins prior to substrate addition measured after 3 hrs by fluorimetric assay; summary of the method: as §3
[8] = target: T1, 72 kDa type IV collagenase; assay: Inhibition of MMP2 using Mca-Pro-Leu-Gly-Leu-Dpa-Ala-Arg as substrate at 10 uM incubated for 30 mins prior to substrate addition measured after 3 hrs by fluorimetric assay; summary of the method: as §2
Target sequence in this assay (P08253 110-660 limits assumed): as the sequence (P08253 110-660 limits assumed) above

T2 sequence (P14780 whole entry): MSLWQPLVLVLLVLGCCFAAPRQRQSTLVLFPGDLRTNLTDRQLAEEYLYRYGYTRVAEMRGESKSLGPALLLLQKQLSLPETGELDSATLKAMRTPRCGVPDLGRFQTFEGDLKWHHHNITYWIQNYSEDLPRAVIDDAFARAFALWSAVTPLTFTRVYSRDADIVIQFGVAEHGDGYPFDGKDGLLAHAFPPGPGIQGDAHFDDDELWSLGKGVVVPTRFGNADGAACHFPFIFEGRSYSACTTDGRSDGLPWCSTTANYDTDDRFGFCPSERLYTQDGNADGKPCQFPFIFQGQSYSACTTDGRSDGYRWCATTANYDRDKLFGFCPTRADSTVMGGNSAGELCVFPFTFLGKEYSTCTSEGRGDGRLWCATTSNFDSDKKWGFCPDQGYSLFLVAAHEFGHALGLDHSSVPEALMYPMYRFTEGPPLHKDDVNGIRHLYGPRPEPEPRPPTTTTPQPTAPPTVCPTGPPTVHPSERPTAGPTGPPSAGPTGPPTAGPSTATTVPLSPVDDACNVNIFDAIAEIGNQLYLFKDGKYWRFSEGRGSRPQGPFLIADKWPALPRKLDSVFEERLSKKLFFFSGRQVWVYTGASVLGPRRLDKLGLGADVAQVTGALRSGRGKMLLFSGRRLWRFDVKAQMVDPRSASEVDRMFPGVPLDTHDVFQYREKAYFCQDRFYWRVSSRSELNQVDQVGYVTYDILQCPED

Compound	IC50 [1]	IC50 [2]	IC50 [3]	other results
CC(=O)c1ccc(-c2ccc(C(=O)CC3(O)C(=O)NC(=O)NC3=O)cc2)cc1	30 nM	170 nM	109 nM	–
CC(=O)C(c1ccc(-c2ccccc2)cc1)C1(O)C(=O)NC(=O)NC1=O (centres undefined)	–	–	–	inhibition [4]: 38%; inhibition [5]: 71%; inhibition [6]: 28%
COc1ccc(-c2ccc(C(=O)CC3(O)C(=O)NC(=O)NC3=O)cc2)cc1	121 nM	141 nM	184 nM	–
O=C1NC(=O)C(O)(CC(=O)c2ccc(-c3ccc(OC(F)(F)F)cc3)cc2)C(=O)N1	143 nM	21 nM	715 nM	–
O=C1NC(=O)C(O)(CC(=O)c2ccc(C(F)(F)F)cc2)C(=O)N1	–	–	–	inhibition [7]: 11%
Cc1ccc(-c2ccc(C(=O)CC3(O)C(=O)NC(=O)NC3=O)cc2)cc1	301 nM	103 nM	336 nM	–
O=C1NC(=O)C(O)(CC(=O)c2ccccc2)C(=O)N1	–	–	–	inhibition [8]: 0%
CN(C)C(=O)c1ccc(-c2ccc(C(=O)CC3(O)C(=O)NC(=O)NC3=O)cc2)cc1	1340 nM	3010 nM	2020 nM	–
O=C1NC(=O)C(O)(CC(=O)c2ccc(-c3cccc([N+](=O)[O-])c3)cc2)C(=O)N1	8100 nM	27500 nM	2600 nM	–
O=C1NC(=O)C(O)(CC(=O)c2ccc(-c3ccc(Cl)cc3)cc2)C(=O)N1	278 nM	66 nM	271 nM	–
O=C(Cc1ccc(-c2ccccc2)cc1)CC1(O)C(=O)NC(=O)NC1=O	–	–	–	inhibition [4]: 10%; inhibition [5]: 26%; inhibition [6]: 21%
O=C1NC(=O)C(O)(CC(=O)c2ccc(-c3ccsc3)cc2)C(=O)N1	181 nM	159 nM	153 nM	–
O=C1NC(=O)C(O)(CC(=O)c2ccc(-c3ccc(CO)cc3)cc2)C(=O)N1	148 nM	561 nM	210 nM	–
O=C1NC(=O)C(O)(CC(=O)c2ccc([N+](=O)[O-])cc2)C(=O)N1	–	–	63000 nM	inhibition [7]: 8%; inhibition [8]: 0%
CSc1ccc(-c2ccc(C(=O)CC3(O)C(=O)NC(=O)NC3=O)cc2)cc1	120 nM	86 nM	313 nM	–
CS(=O)(=O)c1ccc(-c2ccc(C(=O)CC3(O)C(=O)NC(=O)NC3=O)cc2)cc1	58 nM	650 nM	66 nM	–

— ChEMBL document CHEMBL2150857, “Design, synthesis and biological evaluation of 5-hydroxy, 5-substituted-pyrimidine-2,4,6-triones as potent inhibitors of gelatinases MMP-2 and MMP-9” (Eur J Med Chem, 2012)
